These results are taken from PubChem BioAssay AID552 (SRMLSC, 2006).

Out of some 20,000 compounds screened, about 10 (0.05%) were called active. The entries come from a sample that favours actives as a whole. A number with no mark means an inactive call. Rule as the data show it: active = inhibition above about 40%; inactive = the rest.

The term inhibition denotes the relative decrease from the control value, in per cent.

This assay can be described thus: antibacterial activity on E. coli BW25113 – strain BW25113 wild type, absorbance readout, primary screen (AID 552).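 Also: bacteria exposed to compound for 20 hours at 37 °C.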 Conditions: E. coli BW25113 growth inhibition, OD600; at 10 µM; stronger effect = higher value. The method, boiled down: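 assay system = bacterial strain in a whole-cell growth screen | quantity = inoculum from a 1:1000 dilution of a 1.5 h subculture | buffer or medium = LB broth with 50 µg/mL kanamycin | compound dosing = one dose, 10 µM final | schedule = compound exposure of 20 h at 37 °C | technique = absorbance at 615 nm as a measure of bacterial growth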
For the compound `CS(=O)(=O)N(CC(=O)N1CCOCC1)c1ccc2c3c(cccc13)CC2`, the inhibition was -16.3%.

In the case of `COc1ccc(-c2nc(SCC(=O)N3CCOCC3)n[nH]2)cc1`, the inhibition is -14%. The same measure for `CC(=O)Nc1ccc(S(=O)(=O)Nc2nc3n(n2)C(c2ccccc2)CC(=O)N3)cc1` (centres undefined): -1.04%; for `Cc1nc(C)c(C(=O)Nc2ccc(C)c(F)c2)o1`: -3.6%.

As to `O=C(COc1ccccc1F)NC1CC1`, the inhibition was -9.95%. As to `COCCCN1C(=O)C(=O)/C(=C(/O)c2ccc3c(c2)CC(C)O3)C1c1cccnc1` (centres undefined), the inhibition is -17.6%. For `CCCCSc1nnc(-c2ccc(NC(=O)CC)cc2)n1C`, the inhibition was -21.9%. Under `Cc1cc(C)cc(N(C(C)C(=O)Nc2c(C)n(C)n(-c3ccccc3)c2=O)S(C)(=O)=O)c1` (centres undefined) stands -10.4%; under `COC(=O)C(C)N(C#N)c1nc(C)nc(C)n1` (centres undefined), -24.9%; under `O=C(CS(=O)(=O)c1cn(Cc2ccc(Cl)cc2)c2ccccc12)N1CCOCC1`, -0.05%.

Turning to `COCCCNC(=O)CSc1nc2ccc(N3CCOCC3)cc2c(=O)n1CCc1ccccc1`, the inhibition is 1.57%. As for `CCN(CC)S(=O)(=O)c1ccc(NC(=O)CN(c2cccc(F)c2)S(C)(=O)=O)cc1`, the inhibition is -6.94%. Under `CCn1c(CNC(=O)c2ccc(OC)c(OC)c2)nnc1SCC(=O)Nc1ccccc1` stands -11.8%; under `CCOC(=O)c1c(C)nc(-c2ccccc2)nc1NC(=O)C(C)C`, -20.2%.

As for `COCCn1c(C)cc(C(=O)CSc2ncnc3sc4c(c23)CCC4)c1C`, the inhibition is 2.06%. Under `Cc1ccc(C)c(S(=O)(=O)N2CC(=O)Nc3ccccc32)c1` stands -14.8%; under `O=C(c1ccco1)N1CCN(C(=O)C2CC(c3ccc(F)cc3)=NO2)CC1` (centres undefined), 9.27%; under `CC(=NCc1ccc2c(c1)OCO2)C1=C(O)c2ccccc2C1=O`, 5.88%. For `COC(=O)C(C)Sc1nc2c(c(=O)n(C)c(=O)n2C)n1Cc1cccc(C)c1` (centres undefined), the inhibition was 8.4%. The same measure for `Cn1nnnc1SCC(=O)N1CCN(C(c2ccccc2)c2ccccc2)CC1`: 4.16%; for `CCOC(=O)c1cc(NC(=O)c2cccnc2)cc(C(=O)OCC)c1`: -7.79%; for `Cc1cc(C)c(C#N)c(SCc2[nH]nc3c2C(c2ccccc2)C(C#N)=C(N)O3)n1` (centres undefined): -3.73%. Under `COc1ccc(CC(NC(C)=O)C(=O)NC2CCN(C(=O)Nc3ccc(C#N)cc3)CC2)cc1OC` (centres undefined) stands -1.03%; under `O=C(OCc1ccccc1F)c1ccc2c(c1)OCCO2`, 6.06%. The same measure for `CCc1cc(Br)ccc1NC(=O)C1CCCO1` (centres undefined): -16.5%. Take `COC(=O)COc1ccc2oc(=O)cc(C)c2c1`: the inhibition was -18.5%. The same measure for `Nc1nc(SCCOc2ccccc2)n[nH]1`: 6.28%. In the case of `CCOC(=O)Cc1csc(NC(=O)CN(C)S(=O)(=O)c2ccc3c(c2)CCC(=O)N3)n1`, the inhibition is 3.09%. Under `Cc1ccc(-c2noc(CSc3nnc(-c4ccccc4)n3C)n2)cc1` stands 13.8%; under `Cn1c(=O)[nH]c(=O)c2c1nc(N(CCO)Cc1ccccc1)n2Cc1ccccc1Cl`, -2.48%; under `CCOC(=O)c1ccc(NC(=O)CSc2nnc(COc3ccccc3OC)n2C)cc1`, -14.8%. Under `O=C(Nc1ccccc1)N(Cc1cccnc1)Cc1ccco1` stands -3.67%; under `CCCC(=O)Nc1ccc(C(=O)NCCCn2ccnc2)cc1`, -11.9%. Under `CC(C)n1c(NCc2c[nH]c3ccccc23)nc2ccccc21` stands 18.1%; under `Cc1nn(-c2ccccc2)c2[nH]c(C(F)(F)F)cc(=O)c12`, -5.63%.

Take `O=C(NCc1ccco1)c1cc(-c2cccnc2)nc2ccc(Cl)cc12`: the inhibition is -19.8%.

Turning to `COc1ccc2c(CC(=O)Nc3nnc(C4CC4)s3)coc2c1`, the inhibition was -3.61%. For `CC(Nc1nc(N2CCCC2)nc2ccccc12)c1ccccc1` (centres undefined), the inhibition was -5.16%. The same measure for `O=C1CC(c2ccccc2)CC(O)=C1C=NCCN1CCOCC1` (centres undefined): 0.58%; for `CNC(=O)NCCN1CCCC1=O`: 7.98%.

For `O=C(Nc1cccnc1)c1ccc2c(c1)OCO2`, the inhibition was 6.74%. The same measure for `COC(=O)c1ccc(Oc2nc(NC(C)C)nc(SC)n2)cc1`: -19.1%; for `CCCn1c(C(O)c2cc(OC)ccc2OC)nc2ccccc21` (centres undefined): -24.6%. Under `Cc1ccc(C(=O)N2CCCCCC2)cc1Br` stands -8.59%; under `CCCC1CC(C)(C(=O)Cn2[nH]c(=O)ccc2=O)OC1=O` (centres undefined), 19.6%; under `Cc1cc(C(F)(F)F)nn1CC(=O)N1CCCC1`, 3.35%. Turning to `CCCCN(CC)CCCNC(=O)CS(=O)(=O)Cc1nc(-c2cccc(OC)c2)oc1C`, the inhibition is 4.26%. Under `O=C(Nc1nn(Cc2ccccc2F)cc1Br)c1cccs1` stands -14.1%; under `O=C(CS(=O)(=O)Cc1ccccc1)Nc1cccnc1`, 6.45%; under `Cc1cc(C)nc(NC2=NCC(=O)N2c2ccc(Cl)cc2)n1`, 1.06%.

`O=C(NCCc1ccccn1)c1ccc(COc2ccccc2)o1`: the inhibition was 15%. Under `CCOC(=O)N1CCC(O)(c2cc(C)c(C)cc2C)CC1` stands 2.31%; under `CC1Cn2c(nnc2-c2cccs2)S1` (centres undefined), -19.2%. Under `COC(=O)c1cc(C(=O)OC)cc(N2C(=O)CC(N3CCN(c4ccccc4)CC3)C2=O)c1` (centres undefined) stands -20%; under `CC1CCc2c(sc3c2C2=NS(=O)(=O)CCN2C=N3)C1` (centres undefined), 6%; under `Cc1onc(-c2ccccc2)c1C(=O)N1CCOCC1`, 16.2%. Under `C/C(=C(\C#N)C(=O)NCCCN1CCOCC1)N(C)C` stands 2.5%; under `CC(C(=O)N1CCOCC1)N1c2cccc3cccc(c23)S1(=O)=O` (centres undefined), -6.66%.

With `COc1ccc(C(=O)Nc2cccnc2)cc1C(=O)Nc1cccnc1`, the inhibition was 1.96%.

Turning to `CCS(=O)(=O)NCCc1ccc(OC)c(OC)c1`, the inhibition is -17.9%. Under `C=CCn1c(SCc2nnc(-c3ccccc3)o2)nnc1C(O)c1ccccc1` (centres undefined) stands -17.5%; under `Cc1cc(C)n(C(=O)c2ccc(S(=O)(=O)N3CCCC3)cc2)n1`, -20.2%.

Turning to `Cn1c(=O)c2c(ncn2CC(=O)N2CCN(c3ccccc3)CC2)n(C)c1=O`, the inhibition was 0.27%.

As to `CCOC(=O)c1c(C)oc2ccc(OCC(=O)N(CC)CC)cc12`, the inhibition was -3.67%.

In the case of `Cc1cc(=O)n(C)c(=O)n1CCCNc1ccccc1`, the inhibition was 8.62%. Under `CCC(C)n1[nH]c(=O)c2c(C)cc(C)nc21` (centres undefined) stands 5.71%; under `CCOC(=O)c1cc(NC(=O)SCC(=O)O)c(C)nc1C`, -3.26%; under `CN(C)S(=O)(=O)c1ccc(Oc2ccc(S(=O)(=O)N(C)C)cc2)cc1`, 7.29%.

As to `CCOC(=O)n1c(SCC(=O)N(CC)CC)nc2ccccc21`, the inhibition is -3.3%. Turning to `COc1ccc(S(=O)(=O)N2CCOCC2)cc1C(=O)Nc1nc2ccccc2s1`, the inhibition was 4.62%. The same measure for `CC(=O)NC1CC2CCCC(C1)N2CC(=O)Nc1ccccc1` (centres undefined): 6.86%; for `O=C(CSc1nnc(-c2cccs2)n1-c1ccccc1)NCc1ccco1`: -20.9%. The same measure for `CC(C)NS(=O)(=O)c1ccc(OCC(=O)Nc2ccc3c(c2)OCCO3)cc1`: -17.1%; for `CCC1=C(C(=O)OC)C(c2cc(OC)ccc2OC)C(C#N)=C(N)O1` (centres undefined): -1.96%; for `Cc1ccc(NC2=NC(c3ccccc3)n3c(nc(C)cc3=O)N2)cc1` (centres undefined): -1.73%. Under `CCC(=O)Nc1nc(OC)cc(OC)n1` stands -16.5%.

With `CC1CCCC(N2CCN(C(=O)c3ccc(F)cc3)CC2)C1` (centres undefined), the inhibition was 8.12%. Under `CC1(C)C(=O)Nc2ccccc2N1C(=O)COC(=O)Cn1cnc2ccccc2c1=O` stands -1.7%; under `Cc1ccc(S(=O)(=O)N(C)CC(=O)NC2CCCC2)cc1`, -2.1%; under `CCCCn1c(CN2CCN(CCO)CC2)nc2ccccc21`, -3.29%. The same measure for `Cn1c(=O)n(C)c2cc(C(=O)Nc3ccc4c(c3)OCO4)ccc21`: -11.7%.

As for `Cc1noc(C)c1C(=O)NC(C)c1ccc2c(c1)OCO2` (centres undefined), the inhibition was -22.5%. Under `CC1(C)CC(=O)C=C(NCc2ccncc2)C1` stands -1.29%; under `COc1cc(-c2nc(S(=O)(=O)c3ccc(Cl)cc3)c(N(C)C)o2)cc(OC)c1OC`, -0.36%; under `COC(=O)Cc1c(C)c2ccc(OCC(=O)NCc3ccc4c(c3)OCO4)cc2oc1=O`, -21.1%. With `CCSc1nc2c(c(=O)[nH]1)C(c1cccnc1)C(C(=O)OC(C)C)=C(C)N2` (centres undefined), the inhibition is -1.79%.

On to `Cc1nn(CC(=O)Nc2ccc3c(c2)nc(CN2CCCCC2)n3C)c(=O)c2ccccc12`, for which the inhibition was 2.04%. Consider `COc1ccc(CC(=O)Nc2c3c(nn2-c2cccc(Cl)c2)CS(=O)C3)cc1` (centres undefined), for which the inhibition is 13.4%. Under `Cc1cc(C)nc(N2C(=O)CC(Cc3ccccc3)C2=O)n1` (centres undefined) stands -9.77%. The same measure for `CCc1nnc(NC(=O)C2CCCN2S(=O)(=O)c2ccccc2)s1` (centres undefined): -21%; for `O=C(CSc1nc(-c2ccco2)cc(C(F)(F)F)n1)N1CCc2ccccc2C1`: -19.6%. In the case of `CSc1cccc(NC(=O)CSc2ccccc2)c1`, the inhibition is -12.8%. Consider `O=C(O)Cc1ccc(NC(=O)c2cccs2)cc1`, for which the inhibition is -19.2%. Under `COc1cccc(-c2nc(S(=O)(=O)c3ccccc3)c(N3CCOCC3)o2)c1` stands 7.07%; under `COc1ccc(S(=O)(=O)N2CCCC2)c(C)c1C`, -7.21%.

For `Cc1nnc2sc(-c3ccco3)nn12`, the inhibition is -19.1%. The same measure for `CC(c1nnc(SCC(=O)Nc2sccc2C#N)n1-c1ccc(Cl)cc1)N(C)C` (centres undefined): -3.98%; for `Cc1ccc(-c2noc(-c3ccccc3C(=O)NCC3CCCO3)n2)cc1` (centres undefined): 8.67%; for `CN(C)[C@@H]1C(=O)C(C(N)=O)=C(O)[C@@]2(O)C(=O)C3=C(O)c4c(O)ccc(Cl)c4[C@@H](O)[C@H]3C[C@@H]12`: 43.4% (active).
